Our source for the IC50 and EC50 values is ChEMBL document CHEMBL1129753, “N-terminus urea-substituted chemotactic peptides: new potent agonists and antagonists toward the neutrophil fMLF receptor” (J Med Chem, 1996).

The IC50 is the midpoint of a concentration-inhibition curve. Lower therefore signals inhibition by little substance. Broadly, the EC50 is the midpoint of the concentration-response curve.

Assay [1] addresses T1, fMet-Leu-Phe receptor (Homo sapiens, UniProt P21462).
T1 sequence (P21462 whole entry): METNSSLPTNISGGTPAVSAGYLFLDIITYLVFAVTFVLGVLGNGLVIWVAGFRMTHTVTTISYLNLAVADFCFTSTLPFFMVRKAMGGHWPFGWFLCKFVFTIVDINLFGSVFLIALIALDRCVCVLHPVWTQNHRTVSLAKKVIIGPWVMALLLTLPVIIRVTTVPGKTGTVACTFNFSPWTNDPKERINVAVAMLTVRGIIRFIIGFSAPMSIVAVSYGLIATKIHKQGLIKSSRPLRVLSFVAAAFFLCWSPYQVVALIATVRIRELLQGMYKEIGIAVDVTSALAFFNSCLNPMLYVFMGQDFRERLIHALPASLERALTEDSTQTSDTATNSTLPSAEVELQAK
Description: Binding affinity towards fMLF receptor using human neutrophils. The essentials:
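Competition binding on human neutrophils: the peptide displaces tritiated fMLF from the fMLF receptor. Values are mean ± SE of 2–3 independent experiments.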

The target of assay [2] is T1, fMet-Leu-Phe receptor. Kind of assay: Agonistic activity was determined by measuring the ability to induce superoxide production(as measured by reduction of cytochrome C) using human neutrophils; NA= No activity at 30 uM. In kind it is functional. The method in brief:
(§1)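 Human neutrophils; agonist read-out is superoxide generation induced by the peptide, followed as cytochrome C reduction. Values are mean ± SE of 2–3 independent experiments.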

For assay [3], the target named is T1, fMet-Leu-Phe receptor. Kind of assay: Antagonistic activity was determined by measuring the ability to inhibit superoxide production (stimulated by fMLF) using human neutrophils. The format is functional. The method in brief: (§2)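 Human neutrophils stimulated with fMLF, with the peptide present. Antagonism is the inhibition of fMLF-driven superoxide production, read as cytochrome C reduction. Values are mean ± SE of 2–3 independent experiments.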

Assay [4] is filed under the species Homo sapiens. Kind of assay: Agonistic activity was determined by measuring the compound's ability to induce superoxide production(as measured by reduction of cytochrome C) using human neutrophils; NA= No activity at 30 uM. The format is functional, organism-based. The method in brief:
as §1

Assay [5] has as its target T1, fMet-Leu-Phe receptor. Kind of assay: Agonistic activity was determined by measuring the ability to induce superoxide production(as measured by reduction of cytochrome C) using human neutrophils. In kind it is functional. The method in brief: as §1
Assay [6] is filed under the species Homo sapiens. Description: Antagonistic activity was determined by measuring the compound's ability to inhibit superoxide production (stimulated by fMLF) using human neutrophils; NA= No activity at 30 uM. In kind it is functional, organism-based. The essentials: as §2
Assay [7] is described as follows: Agonistic activity was determined by measuring the compound's ability to induce superoxide production(as measured by reduction of cytochrome C) using human neutrophils. In kind it is functional. The essentials: as §1

`CC(C)C[C@@H](NC(=O)[C@H](Cc1ccccc1)NC(=O)[C@@H](CC(C)C)NC(=O)[C@H](Cc1ccccc1)NC(=O)NC(C)C)C(=O)N[C@@H](Cc1ccccc1)C(=O)O`: the IC50 turned out to be 200 nM on fMet-Leu-Phe receptor [1] and 500 nM on fMet-Leu-Phe receptor [3]. The concentration for a half-maximal effect (EC50) result on fMet-Leu-Phe receptor [2] is on record as “Not Active”.

Take `CC(C)C[C@@H](NC(=O)[C@H](Cc1ccccc1)NC(=O)[C@@H](CC(C)C)NC(=O)[C@H](Cc1ccccc1)NC(N)=O)C(=O)N[C@@H](Cc1ccccc1)C(=O)O`: the IC50 was found to be 800 nM on fMet-Leu-Phe receptor [1] and 100 nM against fMet-Leu-Phe receptor [3]. Also, in the assay filed under Homo sapiens [4], the EC50 result is “Not Active”.

Take `CCCNC(=O)N[C@@H](CCSC)C(=O)N[C@@H](CC(C)C)C(=O)N[C@@H](Cc1ccccc1)C(=O)O`: the IC50 was found to be 2000 nM at fMet-Leu-Phe receptor [1] and 3000 nM against fMet-Leu-Phe receptor [3]. The EC50 entry at fMet-Leu-Phe receptor [2] was “Not Active”.

On to `CSCC[C@H](NC(=O)NC12CC3CC(CC(C3)C1)C2)C(=O)N[C@@H](CC(C)C)C(=O)N[C@@H](Cc1ccccc1)C(=O)O`, for which the figures for the IC50 on fMet-Leu-Phe receptor [1] and on fMet-Leu-Phe receptor [3] were 900 nM and 2000 nM, respectively.

For `Cc1cccc(NC(=O)N[C@@H](Cc2ccccc2)C(=O)N[C@H](CC(C)C)C(=O)N[C@@H](Cc2ccccc2)C(=O)N[C@H](CC(C)C)C(=O)N[C@@H](Cc2ccccc2)C(=O)O)c1`, the IC50 was determined as 200 nM at fMet-Leu-Phe receptor [1] and 20 nM against fMet-Leu-Phe receptor [3]. In addition, the EC50 entry at fMet-Leu-Phe receptor [2] was “Not Active”.

`COc1ccc(NC(=O)N[C@@H](CCSC)C(=O)N[C@@H](CC(C)C)C(=O)NC(Cc2ccccc2)C(=O)O)cc1` (stereo not given in full) yielded an EC50 on fMet-Leu-Phe receptor [5] of 1 nM. In addition, the figures for the IC50 on fMet-Leu-Phe receptor [1] and in the assay filed under Homo sapiens [6] were 2 nM and “Not Active”, respectively.

At fMet-Leu-Phe receptor [5], `CSCC[C@H](NC(=O)Nc1ccc(C)cc1)C(=O)N[C@@H](CC(C)C)C(=O)N[C@@H](Cc1ccccc1)C(=O)O` gave an EC50 of 2 nM. The IC50 was 2 nM at fMet-Leu-Phe receptor [1] and “Not Active” in the assay listed under Homo sapiens [6].

Regarding `CC(C)C[C@@H](NC(=O)[C@H](Cc1ccccc1)NC(=O)[C@@H](CC(C)C)NC(=O)[C@H](Cc1ccccc1)NC(=O)NC12CC3CC(CC(C3)C1)C2)C(=O)N[C@@H](Cc1ccccc1)C(=O)O`, the values for the half-maximal inhibitory concentration (IC50) at fMet-Leu-Phe receptor [1] and on fMet-Leu-Phe receptor [3] were 20 nM and 300 nM, respectively. The EC50 entry at fMet-Leu-Phe receptor [2] is “Not Active”.

Take `CSCC[C@H](NC(=O)NC(C)C)C(=O)N[C@@H](CC(C)C)C(=O)N[C@@H](Cc1ccccc1)C(=O)O`: the IC50 at fMet-Leu-Phe receptor [1] came out at 2000 nM; against fMet-Leu-Phe receptor [3], 5000 nM.

On to `CC(C)C[C@@H](NC(=O)[C@H](Cc1ccccc1)NC(=O)[C@@H](CC(C)C)NC(=O)[C@H](Cc1ccccc1)NC(=O)Nc1ccccc1)C(=O)N[C@@H](Cc1ccccc1)C(=O)O`, for which the IC50 was found to be 50 nM at fMet-Leu-Phe receptor [1] and 500 nM at fMet-Leu-Phe receptor [3]. The EC50 entry at fMet-Leu-Phe receptor [2] is recorded as “Not Active”.

For `CSCC[C@H](NC(=O)NCc1ccccc1)C(=O)N[C@@H](CC(C)C)C(=O)N[C@@H](Cc1ccccc1)C(=O)O`, the IC50 was 800 nM at fMet-Leu-Phe receptor [1] and 600 nM on fMet-Leu-Phe receptor [3].

Take `CSCC[C@H](NC(=O)NCC(C)C)C(=O)N[C@@H](CC(C)C)C(=O)N[C@@H](Cc1ccccc1)C(=O)O`: the concentration for half-maximal inhibition (IC50) on fMet-Leu-Phe receptor [1] is 1000 nM; on fMet-Leu-Phe receptor [3], 4000 nM. Further, the EC50 result on fMet-Leu-Phe receptor [2] is “Not Active”.

The compound `CSCC[C@H](NC(N)=O)C(=O)N[C@@H](CC(C)C)C(=O)N[C@@H](Cc1ccccc1)C(=O)O` showed an EC50 on fMet-Leu-Phe receptor [5] of 3000 nM. The IC50 at fMet-Leu-Phe receptor [1] came to 2000 nM.

Regarding `CSCC[C@H](NC(=O)Nc1ccccc1)C(=O)N[C@@H](CC(C)C)C(=O)N[C@@H](Cc1ccccc1)C(=O)O`, at fMet-Leu-Phe receptor [5], the half-maximal effective concentration (EC50) stood at 40 nM. For the same compound, the IC50 was 30 nM on fMet-Leu-Phe receptor [1] and “Not Active” in the assay filed under Homo sapiens [6].

For the compound `CCCCNC(=O)N[C@@H](CCSC)C(=O)N[C@@H](CC(C)C)C(=O)N[C@@H](Cc1ccccc1)C(=O)O`, on fMet-Leu-Phe receptor [5], the EC50 came to 300 nM. Further, the IC50 at fMet-Leu-Phe receptor [1] came out at 300 nM.

As to `CSCC[C@H](NC(=O)NC(C)(C)C)C(=O)N[C@@H](CC(C)C)C(=O)N[C@@H](Cc1ccccc1)C(=O)O`, the IC50 amounted to 3000 nM on fMet-Leu-Phe receptor [1] and 2000 nM against fMet-Leu-Phe receptor [3]. The EC50 result at fMet-Leu-Phe receptor [2] was “Not Active”.

`C=C(C)NC(=O)N[C@@H](CCSC)C(=O)N[C@@H](CC(C)C)C(=O)N[C@@H](Cc1ccccc1)C(=O)O` yielded an IC50 on fMet-Leu-Phe receptor [1] of 300 nM. The compound also had an EC50 in assay [7] of 400 nM.

`CSCC[C@H](NC(=O)Nc1cccc(C)c1)C(=O)N[C@@H](CC(C)C)C(=O)N[C@@H](Cc1ccccc1)C(=O)O` registered an EC50 at fMet-Leu-Phe receptor [5] of 900 nM. The IC50 at fMet-Leu-Phe receptor [1] turned out to be 100 nM; at fMet-Leu-Phe receptor [3], 1600 nM.

For `CCNC(=O)N[C@@H](CCSC)C(=O)N[C@@H](CC(C)C)C(=O)N[C@@H](Cc1ccccc1)C(=O)O`, the IC50 was found to be 1000 nM at fMet-Leu-Phe receptor [1] and 3000 nM against fMet-Leu-Phe receptor [3]. The half-maximal effective concentration (EC50) result at fMet-Leu-Phe receptor [2] is recorded as “Not Active”.

As to `CCCCNC(=O)N[C@@H](Cc1ccccc1)C(=O)N[C@H](CC(C)C)C(=O)N[C@@H](Cc1ccccc1)C(=O)N[C@H](CC(C)C)C(=O)N[C@@H](Cc1ccccc1)C(=O)O`, the values for the IC50 on fMet-Leu-Phe receptor [1] and against fMet-Leu-Phe receptor [3] were 300 nM and 600 nM, respectively. The EC50 entry on fMet-Leu-Phe receptor [2] is recorded as “Not Active”.

Regarding `CNC(=O)N[C@@H](CCSC)C(=O)N[C@@H](CC(C)C)C(=O)N[C@@H](Cc1ccccc1)C(=O)O`, the IC50 is 3000 nM on fMet-Leu-Phe receptor [1] and 2000 nM against fMet-Leu-Phe receptor [3]. Also, at fMet-Leu-Phe receptor [2], the EC50 entry was “Not Active”.

In turn, `CSCC[C@H](NC(=O)Nc1ccc(Cl)cc1)C(=O)N[C@@H](CC(C)C)C(=O)N[C@@H](Cc1ccccc1)C(=O)O` showed a concentration giving a half-maximal response (EC50) on fMet-Leu-Phe receptor [5] of 1 nM. In addition, the figures for the IC50 on fMet-Leu-Phe receptor [1] and in the assay listed under Homo sapiens [6] were 2 nM and “Not Active”, respectively.
